In ChEMBL document CHEMBL1153436, “2-Pyridyl P1'-substituted symmetry-based human immunodeficiency virus protease inhibitors (A-792611 and A-790742) with potential for convenient dosing and reduced side effects” (J Med Chem, 2009):
Converted amounts (≈) assume the structure as drawn.

Tests used:
[1] = test system: Human immunodeficiency virus 1; experiment: Antiviral activity against HIV1 bearing protease gene with B26 mutation infected in human MT4 cells after 5 days by MTT assay; assay type: functional, organism-based; conditions: Human immunodeficiency virus 1, MT4, 120 h
[2] = test system: Human immunodeficiency virus 1; experiment: Antiviral activity against HIV1 bearing protease gene with P25 mutation infected in human MT4 cells after 5 days by MTT assay; assay type: functional, organism-based; conditions: Human immunodeficiency virus 1, MT4, 120 h
[3] = test system: Rattus norvegicus; experiment: Toxicity in Gunn rat assessed as unconjugated-bilirubin level at 125 mg/kg coadministered with ritonavir measured on day 1; assay type: organism-based; parameters: dose 125 mg/kg; conditions: in vivo
How it was run: (§1)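 Gunn rats (n = 8-10 per arm) dosed orally with compound in 5% ethanol/95% propylene glycol with p-toluenesulfonic acid, together with 50 mg/kg RTV. Plasma was sampled 4 h after the first and second doses. Drug was measured by HPLC and bilirubin […]. Change in bilirubin (mg/dL) reported as mean with SD.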

[4] = test system: Serum; experiment: Drug level in Gunn rat serum at 125 mg/kg coadministered with ritonavir measured on day 1; assay type: ADME, organism-based; parameters: dose 125 mg/kg; conditions: in vivo; how it was run: as §1
[5] = test system: Human immunodeficiency virus 1; experiment: Antiviral activity against wild-type HIV1 pNL4-3 infected in human MT4 cells after 5 days by MTT assay; assay type: functional, organism-based; conditions: Human immunodeficiency virus 1, MT4, 120 h
[6] = test system: Human immunodeficiency virus 1; experiment: Antiviral activity against wild-type HIV1 pNL4-3 infected in human MT4 cells after 5 days by MTT assay in presence of 50% human serum; assay type: functional, organism-based; conditions: Human immunodeficiency virus 1, MT4, 120 h
[7] = test system: Human immunodeficiency virus 1; experiment: Antiviral activity against HIV1 bearing protease gene with A17 mutation infected in human MT4 cells after 5 days by MTT assay; assay type: functional, organism-based; conditions: Human immunodeficiency virus 1, MT4, 120 h
How it was run: (§2)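 HIV-1 A17 mutant clone carrying protease mutations L10F, V32I, M46I, I47V, Q58E and I84V, generated by in vitro serial passage under LPV/RTV. EC50 was determined in MT-4 cells. Wild-type reference strain was HIV-1 pNL4-3.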

[8] = Half life in Sprague-Dawley rat at 5 mg/kg, iv; assay type: ADME, organism-based; parameters: dose 5 mg/kg, route intravenous; conditions: in vivo
How it was run: (§3)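 Male Sprague-Dawley-derived rats (n = 3) dosed iv or by oral gavage with 5 mg/mL solutions in 5% dextrose containing 20% ethanol, 30% propylene glycol and methanesulfonic acid equivalents. Plasma was sampled at 10 time points over 8 h, extracted into ethyl acetate/hexane and analysed by reversed-phase HPLC with internal standard. AUC in µg·h/mL.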

[9] = Clearance in Sprague-Dawley rat at 5 mg/kg, iv; assay type: ADME, organism-based; parameters: dose 5 mg/kg, route intravenous; conditions: in vivo; how it was run: as §3
[10] = Oral bioavailability in Sprague-Dawley rat at 5 mg/kg; assay type: ADME, organism-based; conditions: in vivo; how it was run: as §3
[11] = AUC in Sprague-Dawley rat at 5 mg/kg, po; assay type: ADME, organism-based; parameters: dose 5 mg/kg, route oral; conditions: plasma; how it was run: as §3
[12] = AUC in Sprague-Dawley rat at 5 mg/kg, po in presence of ritonavir; assay type: ADME, organism-based; parameters: dose 5 mg/kg, route oral; conditions: plasma; how it was run: as §3
[13] = AUC in dog at 5 mg/kg, po; assay type: ADME, organism-based, Canis lupus familiaris; parameters: dose 5 mg/kg, route oral; conditions: plasma
How it was run: (§4)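 Male and female beagle dogs (n = 3) given oral gavage doses formulated as 5 mg/mL solutions in 5% dextrose with 20% ethanol, 30% propylene glycol and methanesulfonic acid, alone or with RTV (2.5 or 5 mg/kg). Plasma was taken at 12 time points over 12 h, extracted with ethyl acetate/hexane and analysed by reversed-phase HPLC with internal standard. AUC in µg·h/mL; Cmax and C12h in µg/mL.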

[14] = Cmax in dog at 5 mg/kg, po; assay type: ADME, organism-based, Canis lupus familiaris; parameters: dose 5 mg/kg, route oral; conditions: in vivo; how it was run: as §4
[15] = AUC in dog at 5 mg/kg, po coadministered with 2.5 mg/kg ritonavir; assay type: ADME, organism-based, Canis lupus familiaris; conditions: plasma; how it was run: as §4
[16] = Cmax in dog at 5 mg/kg, po coadministered with 2.5 mg/kg ritonavir; assay type: ADME, organism-based, Canis lupus familiaris; parameters: dose 5 mg/kg, route oral; conditions: in vivo; how it was run: as §4
[17] = Concentration of drug after 12 hrs in dog at 5 mg/kg, po coadministered with 2.5 mg/kg ritonavir; assay type: ADME, organism-based, Canis lupus familiaris; conditions: in vivo, read-out: Drug uptake; how it was run: as §4
[18] = AUC in dog at 5 mg/kg, po coadministered with 5 mg/kg ritonavir; assay type: ADME, organism-based, Canis lupus familiaris; conditions: plasma; how it was run: as §4
[19] = Cmax in dog at 5 mg/kg, po coadministered with 5 mg/kg ritonavir; assay type: ADME, organism-based, Canis lupus familiaris; parameters: dose 5 mg/kg, route oral; conditions: in vivo; how it was run: as §4
[20] = Concentration of drug after 12 hrs in dog at 5 mg/kg, po coadministered with 5 mg/kg ritonavir; assay type: ADME, organism-based, Canis lupus familiaris; conditions: in vivo, read-out: Drug uptake; how it was run: as §4
[21] = Solubility at pH 7.4; assay type: physicochemical; conditions: buffer
How it was run: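 Solubility measured in µg/mL at pH 7.4 and 25 °C.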

[22] = Protein binding in human plasma by equilibrium dialysis; assay type: ADME, cell-free; conditions: read-out: PB (converted)
How it was run: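 Percentage bound in human plasma, determined by equilibrium dialysis.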

[23] = target: T1, Cytochrome P450 1A2 (Homo sapiens, UniProt P05177); experiment: Inhibition of CYP1A2 assessed as phenacetin O-deethylation; assay type: ADME
T1 sequence (P05177 whole entry): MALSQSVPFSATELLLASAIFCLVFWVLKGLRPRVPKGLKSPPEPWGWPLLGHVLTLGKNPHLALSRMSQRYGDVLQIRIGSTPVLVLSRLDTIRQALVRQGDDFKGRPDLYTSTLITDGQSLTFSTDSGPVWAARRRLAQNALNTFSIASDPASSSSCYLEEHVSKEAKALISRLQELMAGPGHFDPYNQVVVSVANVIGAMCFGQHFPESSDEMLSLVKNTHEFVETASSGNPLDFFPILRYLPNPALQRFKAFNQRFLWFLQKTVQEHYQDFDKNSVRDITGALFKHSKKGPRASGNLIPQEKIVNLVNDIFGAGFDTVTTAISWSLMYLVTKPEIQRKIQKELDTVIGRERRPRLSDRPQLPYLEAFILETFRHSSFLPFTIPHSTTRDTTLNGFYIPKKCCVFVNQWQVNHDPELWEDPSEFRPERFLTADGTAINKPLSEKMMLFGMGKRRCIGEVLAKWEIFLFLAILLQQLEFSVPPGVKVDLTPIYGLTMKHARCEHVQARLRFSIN
How it was run: (§5)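 CYP inhibition in vitro, with probe reactions of phenacetin O-deethylation (CYP1A2), tolbutamide hydroxylation (CYP2C9), S-mephenytoin hydroxylation (CYP2C19) and dextromethorphan O-demethylation (CYP2D6). Reported as IC50 in µM.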

[24] = target: Cytochrome P450 2C9 (Homo sapiens, UniProt P11712); experiment: Inhibition of CYP2C9 assessed as Tolbutamide hydroxylation; assay type: ADME; how it was run: as §5
Cytochrome P450 2C9, sequence (P11712 whole entry): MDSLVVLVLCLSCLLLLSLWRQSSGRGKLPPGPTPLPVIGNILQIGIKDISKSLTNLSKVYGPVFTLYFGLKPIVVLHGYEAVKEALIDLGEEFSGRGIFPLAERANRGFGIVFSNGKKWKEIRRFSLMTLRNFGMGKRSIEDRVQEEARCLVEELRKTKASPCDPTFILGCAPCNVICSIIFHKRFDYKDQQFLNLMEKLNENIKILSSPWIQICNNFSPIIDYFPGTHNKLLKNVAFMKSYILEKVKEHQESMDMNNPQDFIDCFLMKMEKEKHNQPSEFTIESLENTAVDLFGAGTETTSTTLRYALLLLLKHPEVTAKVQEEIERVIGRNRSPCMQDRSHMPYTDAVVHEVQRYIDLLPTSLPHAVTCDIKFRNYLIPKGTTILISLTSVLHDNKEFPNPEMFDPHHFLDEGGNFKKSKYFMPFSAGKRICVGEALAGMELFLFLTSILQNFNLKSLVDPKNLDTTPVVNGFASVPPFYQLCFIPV

[25] = target: Cytochrome P450 2C19 (Homo sapiens, UniProt P33261); experiment: Inhibition of CYP2C19 assessed as S-mephenytion hydroxylation; assay type: ADME; how it was run: as §5
Cytochrome P450 2C19, sequence (P33261 whole entry): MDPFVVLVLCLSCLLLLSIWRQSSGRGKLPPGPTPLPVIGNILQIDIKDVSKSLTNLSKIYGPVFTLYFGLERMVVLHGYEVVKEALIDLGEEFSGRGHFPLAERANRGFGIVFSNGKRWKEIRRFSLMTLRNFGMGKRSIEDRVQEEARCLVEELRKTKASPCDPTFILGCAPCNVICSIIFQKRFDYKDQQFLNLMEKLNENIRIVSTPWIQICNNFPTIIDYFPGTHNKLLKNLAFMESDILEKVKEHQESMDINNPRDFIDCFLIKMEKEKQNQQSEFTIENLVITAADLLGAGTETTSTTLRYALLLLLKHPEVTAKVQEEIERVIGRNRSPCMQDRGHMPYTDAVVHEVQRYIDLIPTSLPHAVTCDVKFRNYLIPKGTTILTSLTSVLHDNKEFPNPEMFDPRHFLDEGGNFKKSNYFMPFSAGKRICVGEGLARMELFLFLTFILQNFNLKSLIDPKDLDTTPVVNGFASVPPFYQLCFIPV

[26] = target: Cytochrome P450 2D6 (Homo sapiens, UniProt P10635); experiment: Inhibition of CYP2D6 assessed as dextromethorphan O-demethylation; assay type: ADME; how it was run: as §5
Cytochrome P450 2D6, sequence (P10635 whole entry): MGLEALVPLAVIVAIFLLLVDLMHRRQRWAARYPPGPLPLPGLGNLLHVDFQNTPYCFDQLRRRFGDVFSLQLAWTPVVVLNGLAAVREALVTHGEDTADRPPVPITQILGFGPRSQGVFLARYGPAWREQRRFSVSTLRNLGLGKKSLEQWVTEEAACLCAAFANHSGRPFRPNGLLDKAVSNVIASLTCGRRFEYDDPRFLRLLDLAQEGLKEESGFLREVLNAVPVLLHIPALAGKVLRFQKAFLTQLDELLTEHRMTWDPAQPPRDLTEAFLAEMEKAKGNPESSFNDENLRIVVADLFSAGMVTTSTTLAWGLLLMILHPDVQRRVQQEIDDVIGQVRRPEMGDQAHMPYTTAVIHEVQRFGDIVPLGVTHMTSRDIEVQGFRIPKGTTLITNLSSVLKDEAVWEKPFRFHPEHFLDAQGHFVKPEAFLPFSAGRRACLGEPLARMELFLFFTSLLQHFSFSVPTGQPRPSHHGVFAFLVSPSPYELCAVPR

[27] = target: Cytochrome P450 3A4 (Homo sapiens, UniProt P08684); experiment: Inhibition of CYP3A4 assessed as midazolam 1'- hydroxylation; assay type: ADME
Cytochrome P450 3A4, sequence (P08684 whole entry): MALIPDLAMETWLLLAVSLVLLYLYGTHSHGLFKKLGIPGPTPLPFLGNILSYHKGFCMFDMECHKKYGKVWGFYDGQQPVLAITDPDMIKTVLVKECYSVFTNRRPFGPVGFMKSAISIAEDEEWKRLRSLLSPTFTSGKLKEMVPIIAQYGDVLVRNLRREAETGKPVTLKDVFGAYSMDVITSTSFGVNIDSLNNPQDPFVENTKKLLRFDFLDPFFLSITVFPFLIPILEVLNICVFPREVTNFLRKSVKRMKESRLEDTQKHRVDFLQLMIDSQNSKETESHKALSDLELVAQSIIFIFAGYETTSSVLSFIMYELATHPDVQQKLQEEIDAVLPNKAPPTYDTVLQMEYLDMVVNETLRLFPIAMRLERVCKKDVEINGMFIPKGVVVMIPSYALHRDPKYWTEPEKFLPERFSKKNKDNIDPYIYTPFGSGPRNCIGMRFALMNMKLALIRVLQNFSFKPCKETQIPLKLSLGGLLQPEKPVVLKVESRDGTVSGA
How it was run: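 CYP3A4 inhibition was measured as midazolam 1′-hydroxylation and expressed as Ki in nM.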

[28] = Inhibition of human pepsin
[29] = target: T2, Renin (Homo sapiens, UniProt P00797); experiment: Inhibition of renin
T2 sequence (P00797 whole entry): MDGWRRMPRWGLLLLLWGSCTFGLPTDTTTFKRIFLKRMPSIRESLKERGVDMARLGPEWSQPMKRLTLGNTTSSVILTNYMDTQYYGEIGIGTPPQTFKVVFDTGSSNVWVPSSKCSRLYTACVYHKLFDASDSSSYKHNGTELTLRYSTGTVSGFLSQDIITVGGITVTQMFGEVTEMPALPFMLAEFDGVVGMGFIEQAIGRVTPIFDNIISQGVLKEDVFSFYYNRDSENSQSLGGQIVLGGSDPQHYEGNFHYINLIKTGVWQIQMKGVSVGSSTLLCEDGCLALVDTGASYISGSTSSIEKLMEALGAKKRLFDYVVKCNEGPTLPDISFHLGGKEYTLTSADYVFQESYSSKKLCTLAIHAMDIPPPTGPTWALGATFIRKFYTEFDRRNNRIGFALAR

[30] = target: Cathepsin D (Homo sapiens, UniProt P07339); experiment: Inhibition of cathepsin D
Cathepsin D, sequence (P07339 65-162 limits assumed): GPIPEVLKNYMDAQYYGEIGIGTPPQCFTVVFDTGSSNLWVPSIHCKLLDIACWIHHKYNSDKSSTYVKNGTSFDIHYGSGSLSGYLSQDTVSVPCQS
Cathepsin D, sequence (P07339 169-412 limits assumed): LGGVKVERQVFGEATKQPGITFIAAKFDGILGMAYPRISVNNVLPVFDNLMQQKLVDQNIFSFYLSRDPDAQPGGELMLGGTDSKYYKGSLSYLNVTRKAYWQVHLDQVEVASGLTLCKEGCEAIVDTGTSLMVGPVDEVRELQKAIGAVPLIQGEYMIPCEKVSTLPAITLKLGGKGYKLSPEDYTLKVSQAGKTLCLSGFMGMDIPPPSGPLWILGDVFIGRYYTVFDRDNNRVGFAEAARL

[31] = test system: Serum; experiment: Drug level in Gunn rat serum at 125 mg/kg coadministered with ritonavir measured on day 2; assay type: ADME, organism-based; parameters: dose 125 mg/kg; conditions: in vivo; how it was run: as §1
[32] = test system: Human immunodeficiency virus 1; experiment: Fold resistance, ratio of EC50 for HIV1 bearing protease gene with A17 mutation to EC50 for wild-type HIV1 pNL4-3; assay type: functional; how it was run: as §2
[33] = Inhibition of HIV protease; parameters: species or system Human immunodeficiency virus
[34] = test system: Rattus norvegicus; experiment: Toxicity in Gunn rat assessed as unconjugated-bilirubin level at 125 mg/kg coadministered with ritonavir measured on day 2; conditions: in vivo

SMILES	EC50 [1]	EC50 [2]	Activity [3]	Drug uptake [4]	EC50 [5]	EC50 [6]	EC50 [7]	half-life [8]	clearance [9]	bioavailability [10]	AUC [11]	AUC [12]	AUC [13]	Cmax [14]	AUC [15]	Cmax [16]	concentration at 12 h [17]	AUC [18]	Cmax [19]	concentration at 12 h [20]	further results
COC(=O)N[C@H](C(=O)N[C@H](Cc1ccc(-c2ccccn2)cc1)C[C@H](O)[C@H](Cc1ccccc1)NC(=O)[C@@H](N1CCN(Cc2cccc(C(C)(C)O)n2)C1=O)C(C)(C)C)C(C)(C)C	25 nM	45 nM	0.125 mg/dL	9.37 µg/mL	3 nM	19 nM	10 nM	30 min	22.5 mL/min/kg	4.9%	180 ng·h/mL	12900 ng·h/mL	20 ng·h/mL	40 ng/mL	6720 ng·h/mL	2220 ng/mL	13 ng/mL	10600 ng·h/mL	2560 ng/mL	58 ng/mL	solubility [21]: 11.3 µg/mL (≈ 13.1 µM); fraction unbound [22]: 0.018; IC50 [23]: > 5000 nM; IC50 [24]: > 5000 nM; IC50 [25]: > 5000 nM; IC50 [26]: > 5000 nM; Ki [27]: 66 nM; Ki [28]: 200000 nM; Ki [29]: > 20000 nM; Ki [30]: 540 nM
COC(=O)N[C@H](C(=O)N[C@@H](Cc1ccc(-c2ccccn2)cc1)C[C@H](O)[C@H](Cc1ccccc1)NC(=O)[C@@H](N1CCN(Cc2ccccc2)C1=O)C(C)(C)C)C(C)(C)C	140 nM	103 nM	0.144 mg/dL	2.45 µg/mL	2 nM	12 nM	22 nM	60 min	19.2 mL/min/kg	3.4%	150 ng·h/mL	3500 ng·h/mL	210 ng·h/mL	170 ng/mL	19000 ng·h/mL	3910 ng/mL	68 ng/mL	41900 ng·h/mL	5890 ng/mL	924 ng/mL	Drug uptake [31]: 5.33 µg/mL; Ratio EC50 [32]: 11; solubility [21]: < 0.15 µg/mL; fraction unbound [22]: 0.0034; IC50 [23]: > 10000 nM; IC50 [24]: > 10000 nM; IC50 [25]: > 10000 nM; IC50 [26]: > 10000 nM; Ki [27]: 18 nM; Ki [33]: 0.015 nM; Ki [28]: 177000 nM; Ki [29]: > 4000 nM; Ki [30]: 4300 nM; Activity [34]: 0.133 mg/dL
